According to ChEMBL document CHEMBL3414559, “Novel C-4 heteroaryl 13-cis-retinamide Mnk/AR degrading agents inhibit cell proliferation and migration and induce apoptosis in human breast and prostate cancer cells and suppress growth of MDA-MB-231 human breast and CWR22Rv1 human prostate tumor xenografts in mice” (J Med Chem, 2015):
The source made the active and inactive calls. The rule behind the calls is not given here.

Columns and labels:
[1] = tested on: MDA-MB-231; assay: Antitumor activity against human MDA-MB-231 cells xenografted in nude mouse assessed as reduction in Mnk1/2 protein expression at 20 mg/kg, ip dosed once daily for 5 days per week for 28 days by SDS-PAGE and Western blotting method
[2] = tested on: MDA-MB-468; assay: Reduction in peIF4E protein expression in human MDA-MB-468 cells at 0.63 uM to 20 uM after 24 hrs by SDS-PAGE and Western blotting method; format: functional, cell-based
Method in brief: (§1)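 MCF-7, MDA-MB-231 and MDA-MB-468 cells, kept in RPMI 1640 with 10% FBS, were exposed for 24 h to a range of concentrations, with DMSO vehicle controls. Equal protein from lysates was separated by SDS–PAGE and probed for Mnk1, Mnk2, peIF4E, eIF4E and cPARP. GAPDH reprobing served as loading control.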

[3] = tested on: MDA-MB-231; assay: Inhibition of cell migration of human MDA-MB-231 cells at 5 uM after 24 hrs by wound healing assay; format: functional, cell-based
Method in brief: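 Cells (5 × 10⁵ per well) grown to confluence, monolayer scratched at time zero, then exposed to 5 μM for 24 h; initial and final wounds photographed at 100×.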

[4] = tested on: MDA-MB-231; assay: Reduction in Mnk1 protein expression in human MDA-MB-231 cells at 0.63 uM to 20 uM after 24 hrs by SDS-PAGE and Western blotting method; format: functional, cell-based
Method in brief: (§2)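 Breast cancer cells in RPMI 1640 with 10% FBS treated 24 h at indicated concentrations, DMSO vehicle control; equal protein loaded on SDS–PAGE and immunoblotted for Mnk1, Mnk2, peIF4E, eIF4E and cleaved PARP; blots reprobed for GAPDH as loading control.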

[5] = tested on: LNCaP; assay: Induction of apoptosis in human LNCAP cells assessed as reduction in cyclin D1 levels at 0.6 uM to 20 uM after 24 hrs by SDS-PAGE and Western blotting method; format: functional, cell-based
Method in brief: (§3)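 LNCaP cells (RPMI 1640, 10% FBS) exposed 24 h to 0.6–20 μM, DMSO vehicle control; equal protein on SDS–PAGE, immunoblotted for fAR, Mnk1/2, peIF4E, cyclin D1 and cleaved PARP; β-actin reprobe for loading.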

[6] = tested on: LNCaP; assay: Induction of apoptosis in human LNCAP cells assessed as increase in c-PARP formation at 0.6 uM to 20 uM after 24 hrs by SDS-PAGE and Western blotting method; format: functional, cell-based
Method in brief: as §3

[7] = Growth inhibition of human CWR22Rv1 cells by MTT assay; format: functional, CWR22R; details: 22Rv1
Method in brief: (§4)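 Cells grown in RPMI 1640 with 10% FBS, plated at 2500 cells/well, treated across a dose range; growth read by MTT. GI50 taken from dose–response curves by nonlinear regression, at least three independent experiments.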

[8] = tested on: MDA-MB-468; assay: Reduction in Mnk2 protein expression in human MDA-MB-468 cells at 0.63 uM to 20 uM after 24 hrs by SDS-PAGE and Western blotting method; format: functional, cell-based
Method in brief: as §2

[9] = tested on: MDA-MB-231; assay: Antitumor activity against human MDA-MB-231 cells xenografted in nude mouse assessed as increase in Bad protein expression at 20 mg/kg, ip dosed once daily for 5 days per week for 28 days by SDS-PAGE and Western blotting method
[10] = tested on: MDA-MB-231; assay: Growth inhibition of human MDA-MB-231 cells by MTT assay; format: functional
Method in brief: as §4

[11] = Growth inhibition of human PC3 cells by MTT assay; format: functional; details: PC-3
Method in brief: as §4

[12] = tested on: MCF7; assay: Effect on total eIF4E protein expression in human MCF7 cells at 0.63 uM to 20 uM after 24 hrs by SDS-PAGE and Western blotting method; format: functional, cell-based
Method in brief: as §2

[13] = tested on: Mus musculus; assay: Toxicity in human MDA-MB-231 cells xenografted athymic nude mouse assessed as induction of toxic signs at 20 mg/kg, ip dosed once daily for 5 days per week for 28 days; details: in vivo
[14] = tested on: MCF7; assay: Reduction in Mnk2 protein expression in human MCF7 cells at 0.63 uM to 20 uM after 24 hrs by SDS-PAGE and Western blotting method; format: functional, cell-based
Method in brief: as §2

[15] = tested on: LNCaP; assay: Reduction in Mnk2 protein expression in human LNCAP cells at 0.6 uM to 20 uM after 24 hrs by SDS-PAGE and Western blotting method; format: functional, cell-based
Method in brief: as §3

[16] = tested on: LNCaP; assay: Reduction in Mnk1 protein expression in human LNCAP cells at 0.6 uM to 20 uM after 24 hrs by SDS-PAGE and Western blotting method; format: functional, cell-based
Method in brief: as §3

[17] = tested on: MDA-MB-468; assay: Reduction in Mnk1 protein expression in human MDA-MB-468 cells at 0.63 uM to 20 uM after 24 hrs by SDS-PAGE and Western blotting method; format: functional, cell-based
Method in brief: as §2

[18] = target: T1, Androgen receptor (Homo sapiens) (UniProt P10275); details: LNCaP, at 10 µM
T1 sequence (whole entry): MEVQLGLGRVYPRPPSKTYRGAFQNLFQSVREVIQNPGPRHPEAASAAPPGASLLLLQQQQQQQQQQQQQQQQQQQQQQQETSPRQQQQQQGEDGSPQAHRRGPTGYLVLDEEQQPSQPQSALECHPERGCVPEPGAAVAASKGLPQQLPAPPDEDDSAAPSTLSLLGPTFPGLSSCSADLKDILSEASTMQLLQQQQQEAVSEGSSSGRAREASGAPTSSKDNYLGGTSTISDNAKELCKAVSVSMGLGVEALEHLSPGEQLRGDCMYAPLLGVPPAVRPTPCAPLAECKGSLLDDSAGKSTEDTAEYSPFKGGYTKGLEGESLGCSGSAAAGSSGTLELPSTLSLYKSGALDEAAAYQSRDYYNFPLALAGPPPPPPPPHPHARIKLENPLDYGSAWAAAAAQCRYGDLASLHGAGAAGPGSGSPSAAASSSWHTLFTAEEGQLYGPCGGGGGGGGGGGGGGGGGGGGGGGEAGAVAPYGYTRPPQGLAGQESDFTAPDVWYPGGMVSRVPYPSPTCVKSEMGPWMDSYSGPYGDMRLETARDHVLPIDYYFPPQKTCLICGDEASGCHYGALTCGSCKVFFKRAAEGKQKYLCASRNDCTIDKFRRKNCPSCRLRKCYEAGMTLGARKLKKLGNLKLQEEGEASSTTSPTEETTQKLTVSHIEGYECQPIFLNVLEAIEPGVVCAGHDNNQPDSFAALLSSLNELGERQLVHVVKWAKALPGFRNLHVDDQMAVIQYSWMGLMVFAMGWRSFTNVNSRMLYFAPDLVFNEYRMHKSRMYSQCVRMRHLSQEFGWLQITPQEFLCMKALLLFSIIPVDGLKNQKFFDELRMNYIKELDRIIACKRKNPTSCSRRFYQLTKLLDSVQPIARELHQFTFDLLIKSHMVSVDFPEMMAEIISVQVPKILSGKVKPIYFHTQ

[19] = Growth inhibition of human SKBR3 cells by MTT assay; format: functional; details: SK-BR-3
Method in brief: as §4

[20] = tested on: MCF7; assay: Reduction in peIF4E protein expression in human MCF7 cells at 0.63 uM to 20 uM after 24 hrs by SDS-PAGE and Western blotting method; format: functional, cell-based
Method in brief: as §1

[21] = tested on: MDA-MB-468; assay: Growth inhibition of human MDA-MB-468 cells by MTT assay; format: functional
Method in brief: as §4

SMILES	Activity [1]	inhibition [2]	inhibition [3]	inhibition [4]	Activity [5]	Activity [6]	GI50 [7]	inhibition [8]	Activity [9]	GI50 [10]	GI50 [11]	Activity [12]	Activity [13]	inhibition [14]	inhibition [15]	inhibition [16]	inhibition [17]	inhibition [18]	GI50 [19]	inhibition [20]	further results
CC1=C(/C=C/C(C)=C/C=C/C(C)=C\C(=O)Nc2cccc(F)c2)C(C)(C)CCC1n1ccnc1 (configuration not stated)	Active	Dose-dependent effect	Active	Dose-dependent effect	Active	Active	2.04 µM	Dose-dependent effect	Active	8.51 µM	5.62 µM	inactive	Non-toxic	Dose-dependent effect	Dose-dependent effect	Dose-dependent effect	Dose-dependent effect	Active	17 µM	Dose-dependent effect	GI50 [21]: 6.76 µM
CC1=C(/C=C/C(C)=C/C=C/C(C)=C\C(=O)NCc2ccc(O)cc2)C(C)(C)CCC1n1ccnc1 (configuration not stated)	Active	Dose-dependent effect	Active	Dose-dependent effect	Active	Active	1.86 µM	Dose-dependent effect	Active	2.23 µM	3.54 µM	inactive	Non-toxic	Dose-dependent effect	Dose-dependent effect	Dose-dependent effect	Dose-dependent effect	Active	2.45 µM	Dose-dependent effect	GI50 [21]: 2.7 µM
